Published values pooled from the literature.
Lines come from different studies, so protocols differ.
Target: Serine/threonine-protein kinase 10 (STK10, Homo sapiens, UniProt O94804)

SMILES	assay	conditions	endpoint	result
Cc1ccc(NC(=O)c2ccnc(C(F)(F)F)c2)cc1-c1cc(OCCO)nc(N2CCOCC2)c1	binding, competition with immobilised ligand	1 µM	remaining binding	21%
C1=C/COCc2cc(ccc2OCCN2CCCC2)Nc2nccc(n2)-c2cccc(c2)COC/1	cell-free assay	0.1 µM	remaining signal	89%
C=CC(=O)N1CCC([C@@H]2CCNc3c(C(N)=O)c(-c4ccc(Oc5ccccc5)cc4)nn32)CC1	enzyme activity, inhibitor	1 µM	inhibition	0%
COc1ccc2oc(-c3ccc4nc(N)oc4c3)c/c(=N\c3ccccc3NC(=O)CCN)c2c1	binding	1 µM	remaining binding	100%
CN1CCN(C(=O)c2ccc(NC(=O)Nc3ccc(N(C)c4ccnc(Nc5ccc(CS(C)(=O)=O)cc5)n4)cc3)cc2)CC1	binding, competition with immobilised ligand	1 µM	remaining binding	0.4%
C=CC(=O)N1CCC[C@@H](n2nc(-c3ccc(Oc4ccccc4)cc3)c3c(N)ncnc32)C1	enzyme activity, inhibitor	1 µM	inhibition	46%
C#Cc1cc(-c2cc(Nc3nc(N[C@@H](C)c4ccc(F)cn4)ncc3Cl)n[nH]2)ccc1C=O	enzyme activity, inhibitor	0.2 µM	inhibition	36.5%
CCCCC(=O)Nc1ccc(-c2ccc3ncn(CCC)c(=O)c3c2)cn1	binding, competition with immobilised ligand	0.5 µM	remaining binding	99%
